Experiments:
[1] = target: Histamine H1 receptor (Cavia porcellus) (UniProt P31389); assay: (§1) The compound was tested in vitro for binding affinity against histamine H1 receptor from guinea pig cerebellum, using [3H]pyrilamine as radioligand at 0.1 uM; assay type: tissue-based
Outline: (§2)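 Male Hartley guinea-pig cerebellum membranes (washed twice, 35000–35500g) in 50 mM Na/K phosphate, pH 7.5. Tissue (10 mg wet weight) was incubated with 3.8 nM [3H]pyrilamine and 0.1 μM drug for 30 min at 25 °C. Nonspecific binding was set with 1 μM astemizole. Bound ligand was collected by GF/C filtration with three ice-cold washes and counted by liquid scintillation.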

[2] = target: T1, Muscarinic acetylcholine receptor M1 (Rattus norvegicus) (UniProt P08482); assay: The compound was tested in vitro for binding affinity against muscarinic acetylcholine Muscarinic acetylcholine receptor M1 from rat striatum, using [3H]quinuclidinyl benzilate as radioligand at 10 uM.
T1 sequence (whole entry): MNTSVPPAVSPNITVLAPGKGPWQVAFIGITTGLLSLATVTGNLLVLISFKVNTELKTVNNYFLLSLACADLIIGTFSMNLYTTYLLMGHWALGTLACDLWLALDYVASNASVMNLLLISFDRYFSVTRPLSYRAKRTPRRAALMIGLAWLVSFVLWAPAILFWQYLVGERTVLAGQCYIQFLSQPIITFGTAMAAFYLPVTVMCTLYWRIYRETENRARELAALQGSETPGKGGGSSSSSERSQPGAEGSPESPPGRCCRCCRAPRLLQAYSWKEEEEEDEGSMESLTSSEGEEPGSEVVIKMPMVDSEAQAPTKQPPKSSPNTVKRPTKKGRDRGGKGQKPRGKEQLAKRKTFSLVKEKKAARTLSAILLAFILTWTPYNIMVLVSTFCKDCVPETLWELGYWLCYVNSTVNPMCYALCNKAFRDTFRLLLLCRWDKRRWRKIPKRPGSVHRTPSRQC
Outline: (§3)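 Rat striatum was homogenized in water and diluted to 200 volumes in 50 mM Na/K phosphate, pH 7.4. Tissue (5 mg wet weight) was incubated with 1.26 nM [3H]quinuclidinyl benzilate for 60 min at 37 °C. Nonspecific binding was defined with 1 μM unlabeled dexetimide. Bound ligand was collected by GF/B filtration with three ice-cold buffer washes and counted by scintillation.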

[3] = system: Rattus norvegicus; assay: The compound at 1 mg/kg was tested in vivo for inhibitory effect on 48-h homologous passive cutaneous anaphylaxis (PCA) in rats administered perorally
[4] = system: Rattus norvegicus; assay: The compound was tested in vivo for inhibitory effect on 48-h homologous passive cutaneous anaphylaxis (PCA) in rats administered perorally; assay type: functional; conditions: po
Outline: (§4)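 Male Wistar rats, three per group, received intradermal anti-ovalbumin rat IgE serum (0.05 mL, 1:8 in saline) at two dorsal sites. After 48 h they were challenged iv with 1 mg ovalbumin plus 5 mg Evans blue. Compound was given orally 1 h before challenge. […] ED50 came from responders (>50% inhibition).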

[5] = target: T1, Muscarinic acetylcholine receptor M1 (Rattus norvegicus); assay: Binding affinity for Muscarinic acetylcholine receptor M1 from rat striatum, using [3H]quinuclidinyl benzilate as radioligand at 10 uM.
Outline: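 Rat striatum was homogenized in water and diluted to 200 volumes in 50 mM Na/K phosphate, pH 7.4. Nonspecific binding was defined with 1 μM unlabeled dexetimide. Bound ligand was collected by GF/B filtration with three ice-cold buffer washes and counted by scintillation.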

[6] = target: T2, Histamine H1 receptor (Cavia porcellus, UniProt P31389); assay: Binding affinity for histamine H1 receptor from guinea pig cerebellum, using [3H]pyrilamine as radioligand at 0.1 uM; assay type: tissue-based; outline: as §2
[7] = system: Cavia porcellus; assay: The compound was tested in vivo for the inhibition of IgG1-mediated bronchoconstriction in guinea pig at 0.03 mg/kg administered perorally; assay type: functional; conditions: route oral; for ED50: read-out: ID50 (the source's name)
Outline: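 Male Hartley guinea pigs, 8–12 per group, were passively sensitized ip with 1 mL IgG-like anti-ovalbumin antiserum. After 24 h they were urethane-anesthetized, ventilated and given gallamine. Compound was given orally 1 h before ovalbumin challenge (5 mg/kg iv). Konzett–Rössler overflow was read as % inhibition versus controls at 5 min after challenge.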

[8] = system: Rattus norvegicus; assay: The compound at 1 uM was tested in vivo for inhibitory effect on 48-h homologous passive cutaneous anaphylaxis (PCA) in rats administered perorally; assay type: functional; conditions: in the assay text read “at 1 mg/kg” for “at 1 uM”; outline: as §4
[9] = target: T2, Histamine H1 receptor; assay: as §1; assay type: tissue-based
Outline: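 Male Hartley guinea-pig cerebellum membranes (washed twice, 35000–35500g) in 50 mM Na/K phosphate, pH 7.5. Nonspecific binding was set with 1 μM astemizole. Bound ligand was collected by GF/C filtration with three ice-cold washes and counted by liquid scintillation.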

[10] = target: T1, Muscarinic acetylcholine receptor M1 (Rattus norvegicus); assay: The compound was tested in vitro for binding affinity Muscarinic acetylcholine receptor M1 from rat striatum, using [3H]quinuclidinyl benzilate as radioligand at 10 uM.; outline: as §3
[11] = system: Rattus norvegicus; assay: The compound at 10 uM was tested in vivo for inhibitory effect on 48-h homologous passive cutaneous anaphylaxis (PCA) in rats administered perorally; assay type: functional; conditions: in the assay text read “at 10 mg/kg” for “at 10 uM”; outline: as §4

T2 sequence (P31389 whole entry): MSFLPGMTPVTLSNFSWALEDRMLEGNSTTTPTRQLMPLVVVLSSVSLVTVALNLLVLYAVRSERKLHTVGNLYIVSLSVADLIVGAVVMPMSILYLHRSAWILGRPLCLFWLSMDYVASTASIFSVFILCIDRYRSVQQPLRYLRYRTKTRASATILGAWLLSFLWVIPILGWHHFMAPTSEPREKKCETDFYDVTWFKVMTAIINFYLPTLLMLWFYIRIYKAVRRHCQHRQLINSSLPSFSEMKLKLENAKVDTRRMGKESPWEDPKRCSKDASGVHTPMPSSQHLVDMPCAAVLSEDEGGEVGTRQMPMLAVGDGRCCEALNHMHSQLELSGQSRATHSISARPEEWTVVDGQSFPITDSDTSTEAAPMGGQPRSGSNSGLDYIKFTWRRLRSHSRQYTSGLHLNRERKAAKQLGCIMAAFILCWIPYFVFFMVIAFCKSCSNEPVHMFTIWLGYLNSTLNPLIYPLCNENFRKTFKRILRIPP
Chain of Histamine H1 receptor (Cavia porcellus) (P31389 whole entry): as above

| SMILES | inhibition [5] [%] | Ki [6] [nM] | ED50 [4] [mg/kg] | ED50 [7] [mg/kg] | inhibition in vivo at 0.03 mg/kg [7] [%] | other results |
| --- | --- | --- | --- | --- | --- | --- |
| O=C(O)/C=C/C(=O)O.O=C(O)c1ccc2c(c1)/C(=C/CN1CCOCC1)c1ccccc1CO2 |  |  |  |  |  | inhibition [1]: 19%; inhibition [2]: 2%; Inhibition [3]: 12% |
| CN(C)CC/C=C1\c2ccccc2COc2ccc(CCO)cc21 | 72 | 0.48 | 0.14 | 0.0059 |  |  |
| CN(C)CC/C=C1\c2ccccc2COc2ccc(C(=O)O)cc21.O=C(O)/C=C/C(=O)O | 5 | 4.2 | 0.74 | 0.021 |  |  |
| CN(C)CCC/C=C1/c2ccccc2COc2ccc(CC(=O)O)cc21 | 2 | 4.6 |  |  | 60 | Inhibition [8]: 55% |
| CN1CCN(C/C=C2\c3ccccc3COc3ccc(CC(=O)O)cc32)CC1.O=C(O)/C=C/C(=O)O |  |  |  |  |  | inhibition [1]: 29%; inhibition [2]: 3%; Inhibition [8]: 44% |
| CN(C)CC/C=C1/c2ccccc2COc2ccc(CCC(=O)O)cc21 |  |  | 0.32 | 0.015 |  | Ki [9]: 15 nM; inhibition [10]: 2% |
| CN(C)C/C=C1\c2ccccc2COc2ccc(C(=O)O)cc21.O=C(O)/C=C/C(=O)O | -2 | 12 |  |  | 28 | Inhibition [3]: 19% |
| O=C(O)/C=C/C(=O)O.O=C(O)c1ccc2c(c1)/C(=C/CN1CCSCC1)c1ccccc1CO2 |  |  |  |  |  | inhibition [1]: 30%; Inhibition [11]: 24%; inhibition [2]: 3% |
| CN(C)CC/C=C(/c1ccccc1)c1cccc(C(=O)O)c1 | 4 |  |  |  |  | inhibition [1]: 10% |
| CN(C)CCSC1c2ccccc2COc2ccc(C(=O)O)cc21.Cl (configuration not stated) |  | 14 | 0.92 | 0.029 |  | inhibition [2]: 7% |
| CN1CCN(C/C=C2\c3ccccc3COc3ccc(C(=O)O)cc32)CC1.O=C(O)/C=C/C(=O)O |  |  |  |  |  | inhibition [1]: 0%; inhibition [2]: 2%; Inhibition [3]: 10% |
| CN(C)C/C=C1\c2ccccc2COc2ccc(CC(=O)O)cc21 |  |  | 0.077 | 0.018 |  | Ki [9]: 11 nM; inhibition [10]: 1% |
| CC(C)O.O=C(O)c1ccc2c(c1)/C(=C\CCN1CCOCC1)c1ccccc1CO2 |  |  |  |  | -1 | inhibition [1]: 24%; inhibition [2]: -2%; Inhibition [8]: 74% |
| CN(C)CCC/C=C1\c2ccccc2COc2ccc(C(=O)O)cc21 | 12 | 6.3 | 1.2 |  | 1.4 |  |
| CN(C)CC/C=C1\c2ccccc2COc2ccc(CCC(=O)O)cc21 | 5 | 4.2 | 0.26 | 0.0064 |  |  |
| CN(C)CC/C=C1/c2ccccc2COc2ccc(CCO)cc21 | 80 |  | 0.12 |  |  | Ki [9]: 0.63 nM |
| CN(C)CC/C=C1\c2ccccc2COc2ccc(CC(=O)O)cc21 | -1 | 5.2 | 0.021 | 0.0041 |  |  |
| CCN(CC)CC/C=C1/c2ccccc2COc2ccc(C(=O)O)cc21.O=C(O)/C=C/C(=O)O | 3 | 10 | 0.12 |  | 19 |  |
| Cc1ccc2c(c1)/C(=C/CCN(C)C)c1ccccc1CO2.O=C(O)/C=C/C(=O)O |  | 0.13 |  |  |  | Inhibition [8]: 20% |

Now from value to molecule, other results behind:

| inhibition [5] [%] | Ki [6] [nM] | SMILES | ED50 [4] [mg/kg] | ED50 [7] [mg/kg] | inhibition in vivo at 0.03 mg/kg [7] [%] | other results |
| --- | --- | --- | --- | --- | --- | --- |
| 3 | 16 | CN(C)CC/C=C1/c2ccccc2COc2ccc(CC(=O)O)cc21.Cl [OLOPATADINE HYDROCHLORIDE] | 0.049 | 0.03 |  |  |
| 27 | 7.6 | O=C(O)c1ccc2c(c1)/C(=C\CCN1CCSCC1)c1ccccc1CO2 |  |  | 27 | Inhibition [8]: 60% |
| 2 |  | CN(C)CCC/C=C1/c2ccccc2COc2ccc(C(=O)O)cc21 | 1.2 |  | 11 | Ki [9]: 5.8 nM |
| 1 | 20 | CN(C)CC/C=C1/c2ccccc2COc2ccc(C(=O)O)cc21 | 0.25 | 0.053 |  |  |
| -1 | 29 | CN(C)CC/C=C1/c2ccccc2COc2ccc(/C=C/C(=O)O)cc21.O=C(O)/C=C/C(=O)O | 1 |  | 1.1 |  |
| -1 | 24 | CN(C)CC/C=C1/c2ccccc2COc2cc(C(=O)O)ccc21 |  |  |  | Inhibition [3]: 19% |
| 3 | 5 | O=C(O)/C=C/C(=O)O.O=C(O)c1ccc2c(c1)/C(=C\CCN1CCCC1)c1ccccc1CO2 |  |  | 8.7 | Inhibition [11]: 53% |
| 55 |  | CN1CCC(=C2c3ccccc3CC(=O)c3sccc32)CC1 [KETOTIFEN] | 4.8 | 0.009 |  |  |

Reference: ChEMBL document CHEMBL1126065, “Synthesis and antiallergic activity of 11-(aminoalkylidene)-6,11-dihydrodibenz[b,e]oxepin derivatives” (J Med Chem, 1992)
